The record followed here is ChEMBL document CHEMBL4680238, “Novel octapeptide-DTX prodrugs targeting MMP-7 as effective agents for the treatment of colorectal cancer with lower systemic toxicity” (Eur J Med Chem, 2020).

Residues, ends and D or L forms follow the SMILES beside them. *: point of attachment. X2 = CC(=O)O[C@@]12CO[C@@H]1C[C@H](O)[C@@]1(C)C(=O)[C@H](O)C3=C(C)[C@@H](OC(=O)[C@H](OC(=O)OCc4ccc(N*)cc4)[C@@H](NC(=O)OC(C)(C)C(F)(F)F)c4ccccc4)C[C@@](O)([C@@H](OC(=O)c4cccc(F)c4)[C@H]21)C3(C)C; X1 = CC(=O)O[C@@]12CO[C@@H]1C[C@H](O)[C@@]1(C)C(=O)[C@H](O)C3=C(C)[C@@H](OC(=O)[C@H](OC(=O)OCc4ccc(N*)cc4)[C@@H](NC(=O)OC(C)(C)C)c4ccccc4)C[C@@](O)([C@@H](OC(=O)c4ccccc4)[C@H]21)C3(C)C; Fmoc = O=C(OCC1c2ccccc2-c2ccccc21)*

One data set has as its system SW-620. In words: Cytotoxicity against human SW-620 cells assessed as reduction in cell viability after 72 hrs by MTT assay. To be noted: SW-620, 72 h. Type of data set: functional, cell-based. Summed up: (§1)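 Cells seeded at 5000/well and precultured 1 day. HCT116 grown in McCoy's 5A + 10% FBS; SW620 and HEK293 in DMEM + 10% FBS; CCD18Co in DMEM + 15% FBS. Compounds from 0.1 M DMSO stocks were tested at 10^-10 to 10^-4 mol/L in sixplicate: HCT116 and HEK293 for 48 h, SW620 and CCD18Co for 72 h, at 37 °C, 5% CO2. MTT (5 mg/mL) added for 4 h, then A570 read; IC50 estimated.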
Background: Tetrazolium dyes change colour on reduction, which living cells bring about.

Data set [1] relates to HCT-116. Nature of the data set: Cytotoxicity against human HCT-116 cells assessed as reduction in cell viability after 48 hrs by MTT assay. Type of data set: functional, cell-based. Particulars: HCT-116, 48 h. Summed up: as §1
The next data set deals with CCD-18Co. Nature of the data set: Cytotoxicity against human CCD-18Co cells assessed as reduction in cell viability after 72 hrs by MTT assay. The format is cell-based. Summed up: as §1
In the next data set the test system is HEK293. Nature of the data set: Cytotoxicity against HEK293 cells assessed as reduction in cell viability after 48 hrs by MTT assay. Type of data set: cell-based. To be noted: Homo sapiens, HEK293, 48 h. Put shortly: as §1
Data set [2] is described as follows: Half life of compound in PBS buffer at pH 7.4 at 50 ug/ml up to 72 hrs by RP-HPLC analysis. Type of data set: physicochemical. Particulars: dose 50 µg/ml.
The nature of data set [3]: Half life in Sprague-Dawley rat plasma t 50 ug/ml up to 72 hrs by RP-HPLC analysis. The format is ADME, cell-free. Particulars: dose 50 µg/ml.
Data set [4] has as its system HCT-116. Nature of the data set: Antitumour activity against human HCT-116 cells xenografted in BALB/c nude mouse assessed as tumour growth inhibition at 5 mg/kg, ip administered once for every 7 days for 14 days relative to control. To be noted: HCT-116, ip, 336 h, time 14 day, read-out: TGI. The format is functional. Summed up:
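Male BALB/c nude mice received s.c. HCT116 cells (2 × 10^6 in 0.2 mL PBS). Once tumours reached 100-200 mm3, mice were randomized into groups of six. Dosing was ip, 0.1 mL/10 g, once every 7 days, in DMSO 0.5%/castor oil 5%/ethanol 5%/saline 89.5%; vehicle controls got solvent. Caliper volume V = L×W²×0.52 read every 2-3 days. Tumours excised and weighed on day 14.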

The term IC50 denotes the concentration needed to halve the response being measured. What is called half-life is how long it takes for the measured level to halve.

On to `CC[C@H](C)[C@H](NC(=O)CNC(=O)[C@H](CCSC)NC(=O)[C@@H]1CCCN1C(=O)CNC(C)=O)C(=O)N[C@@H](C)C(=O)NCC(=O)N[C@@H](CCC(N)=O)C(=O)N[C@@H](CC(C)C)C(=O)Nc1ccc(COC(=O)O[C@@H](C(=O)O[C@H]2C[C@@]3(O)[C@@H](OC(=O)c4ccccc4)[C@@H]4[C@]5(OC(C)=O)CO[C@@H]5C[C@H](O)[C@@]4(C)C(=O)[C@H](O)C(=C2C)C3(C)C)[C@@H](NC(=O)OC(C)(C)C)c2ccccc2)cc1` (Ac-GPMGIAGQL-X1), for which the IC50 in the data set on SW-620 is 1.14 µM; in the data set with HCT-116 [1], 0.0072 µM; in the data set with CCD-18Co, > 200 µM; with HEK293 it was 11 µM. Also, the figures for the half-life at 50 ug/ml in data set [2] and in data set [3] were > 72 h and 23.9 h, respectively.
For the compound `CC[C@H](C)[C@H](NC(=O)[C@H](C)NC(=O)[C@H](CCC(N)=O)NC(=O)[C@@H]1CCCN1C(=O)CNC(C)=O)C(=O)N[C@@H](C)C(=O)NCC(=O)N[C@@H](CCC(N)=O)C(=O)N[C@@H](CC(C)C)C(=O)Nc1ccc(COC(=O)O[C@@H](C(=O)O[C@H]2C[C@@]3(O)[C@@H](OC(=O)c4cccc(F)c4)[C@@H]4[C@]5(OC(C)=O)CO[C@@H]5C[C@H](O)[C@@]4(C)C(=O)[C@H](O)C(=C2C)C3(C)C)[C@@H](NC(=O)OC(C)(C)C(F)(F)F)c2ccccc2)cc1` (Ac-GPQAIAGQL-X2), the IC50 is 0.65 µM in the data set on SW-620, 0.0054 µM with HCT-116 [1], > 200 µM with CCD-18Co and 94.1 µM in the data set on HEK293. The half-life at 50 ug/ml in data set [2] is > 72 h; in data set [3] it was 24 h.
As for `CC[C@H](C)[C@H](NC(=O)CNC(=O)[C@H](CC(C)C)NC(=O)[C@@H]1CCCN1C(=O)CNC(=O)OCC1c2ccccc2-c2ccccc21)C(=O)N[C@@H](C)C(=O)NCC(=O)N[C@@H](CCC(N)=O)C(=O)N[C@@H](CC(C)C)C(=O)Nc1ccc(COC(=O)O[C@@H](C(=O)O[C@H]2C[C@@]3(O)[C@@H](OC(=O)c4ccccc4)[C@@H]4[C@]5(OC(C)=O)CO[C@@H]5C[C@H](O)[C@@]4(C)C(=O)[C@H](O)C(=C2C)C3(C)C)[C@@H](NC(=O)OC(C)(C)C)c2ccccc2)cc1` (Fmoc-GPLGIAGQL-X1), the IC50 with SW-620 is 1.01 µM; in the data set on HCT-116 [1], 0.0098 µM; with CCD-18Co, > 200 µM; in the data set on HEK293 it was 15.2 µM. Besides, the values for the half-life at 50 ug/ml in data set [2] and in data set [3] were > 72 h and 35.9 h, respectively.
For `CC[C@H](C)[C@H](NC(=O)CNC(=O)[C@H](CC(C)C)NC(=O)[C@@H]1CCCN1C(=O)CNC(=O)OCC1c2ccccc2-c2ccccc21)C(=O)N[C@@H](C)C(=O)NCC(=O)N[C@@H](CCC(N)=O)C(=O)N[C@@H](CC(C)C)C(=O)Nc1ccc(COC(=O)O[C@@H](C(=O)O[C@H]2C[C@@]3(O)[C@@H](OC(=O)c4cccc(F)c4)[C@@H]4[C@]5(OC(C)=O)CO[C@@H]5C[C@H](O)[C@@]4(C)C(=O)[C@H](O)C(=C2C)C3(C)C)[C@@H](NC(=O)OC(C)(C)C(F)(F)F)c2ccccc2)cc1` (Fmoc-GPLGIAGQL-X2), the IC50 with SW-620 is 0.21 µM; with HCT-116 [1], 0.439 µM; in the data set with CCD-18Co, > 200 µM; in the data set with HEK293, 38.3 µM. The half-life at 50 ug/ml in data set [2] is > 72 h; in data set [3] it was 47.8 h.
As for `CC[C@H](C)[C@H](NC(=O)CNC(=O)[C@H](CCSC)NC(=O)[C@@H]1CCCN1C(=O)CNC(C)=O)C(=O)N[C@@H](C)C(=O)NCC(=O)N[C@@H](CCC(N)=O)C(=O)N[C@@H](CC(C)C)C(=O)Nc1ccc(COC(=O)O[C@@H](C(=O)O[C@H]2C[C@@]3(O)[C@@H](OC(=O)c4cccc(F)c4)[C@@H]4[C@]5(OC(C)=O)CO[C@@H]5C[C@H](O)[C@@]4(C)C(=O)[C@H](O)C(=C2C)C3(C)C)[C@@H](NC(=O)OC(C)(C)C(F)(F)F)c2ccccc2)cc1` (Ac-GPMGIAGQL-X2), the IC50 in the data set with SW-620 was > 200 µM; in the data set on HCT-116 [1], 0.0209 µM; in the data set with CCD-18Co, > 200 µM; in the data set with HEK293, 21.3 µM. Besides, the half-life at 50 ug/ml in data set [2] is > 72 h; in data set [3] it was 24 h.
For `CC[C@H](C)[C@H](NC(=O)[C@H](C)NC(=O)[C@H](CCC(N)=O)NC(=O)[C@@H]1CCCN1C(=O)CNC(C)=O)C(=O)N[C@@H](C)C(=O)NCC(=O)N[C@@H](CCC(N)=O)C(=O)N[C@@H](CC(C)C)C(=O)Nc1ccc(COC(=O)O[C@@H](C(=O)O[C@H]2C[C@@]3(O)[C@@H](OC(=O)c4ccccc4)[C@@H]4[C@]5(OC(C)=O)CO[C@@H]5C[C@H](O)[C@@]4(C)C(=O)[C@H](O)C(=C2C)C3(C)C)[C@@H](NC(=O)OC(C)(C)C)c2ccccc2)cc1` (Ac-GPQAIAGQL-X1), the IC50 was > 200 µM with SW-620, 0.0113 µM in the data set on HCT-116 [1], > 200 µM in the data set on CCD-18Co and 106 µM in the data set on HEK293. The half-life at 50 ug/ml in data set [2] is > 72 h; in data set [3], 12 h.
On to `CC(=O)NCC(=O)N1CCC[C@H]1C(=O)N[C@@H](CCC(N)=O)C(=O)NCC(=O)N[C@@H](CC(C)C)C(=O)N[C@@H](C)C(=O)NCC(=O)N[C@@H](CCC(N)=O)C(=O)N[C@@H](CC(C)C)C(=O)Nc1ccc(COC(=O)O[C@@H](C(=O)O[C@H]2C[C@@]3(O)[C@@H](OC(=O)c4cccc(F)c4)[C@@H]4[C@]5(OC(C)=O)CO[C@@H]5C[C@H](O)[C@@]4(C)C(=O)[C@H](O)C(=C2C)C3(C)C)[C@@H](NC(=O)OC(C)(C)C(F)(F)F)c2ccccc2)cc1` (Ac-GPQGLAGQL-X2), for which the IC50 was > 200 µM in the data set with SW-620, 0.0257 µM in the data set with HCT-116 [1], > 200 µM in the data set with CCD-18Co and 6.17 µM with HEK293. For the same compound, the half-life at 50 ug/ml is 48.3 h in data set [2] and 24.1 h in data set [3].
In the case of `O=c1[nH]cc(F)c(=O)[nH]1` [FLUOROURACIL], the IC50 was 6.96 µM with SW-620, 26 µM with HCT-116 [1], > 200 µM with CCD-18Co and 79.3 µM in the data set on HEK293. Moreover, the inhibition in vivo at 5 mg/kg in the data set on HCT-116 [4] was determined as 11.4%.
As for `CC(=O)NCC(=O)N1CCC[C@H]1C(=O)N[C@@H](CCC(N)=O)C(=O)NCC(=O)N[C@@H](CC(C)C)C(=O)N[C@@H](C)C(=O)NCC(=O)N[C@@H](CCC(N)=O)C(=O)N[C@@H](CC(C)C)C(=O)Nc1ccc(COC(=O)O[C@@H](C(=O)O[C@H]2C[C@@]3(O)[C@@H](OC(=O)c4ccccc4)[C@@H]4[C@]5(OC(C)=O)CO[C@@H]5C[C@H](O)[C@@]4(C)C(=O)[C@H](O)C(=C2C)C3(C)C)[C@@H](NC(=O)OC(C)(C)C)c2ccccc2)cc1` (Ac-GPQGLAGQL-X1), the IC50 in the data set on SW-620 was 21.9 µM; with HCT-116 [1], 0.0052 µM; in the data set with CCD-18Co, > 200 µM; in the data set on HEK293, 165 µM. The half-life at 50 ug/ml is 35.1 h in data set [2] and 14 h in data set [3].
